Data published in ChEMBL document CHEMBL1255406, “Production of a class II two-component lantibiotic of Streptococcus pneumoniae using the class I nisin synthetic machinery and leader sequence” (2010).
In brackets after ≈: the same amount, converted by molar mass. Activity calls are given as the source filed them. The calls are words filed in the database; no cut-off is given here. Peptide text beside a SMILES is read from it.

Tests used:
[1] = tested on: Staphylococcus aureus; assay: Antimicrobial activity against Staphylococcus aureus assessed as growth inhibition in presence of leucine aminopeptidase; assay type: functional, organism-based
Method in brief: (§1)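 Leader cleaved by 30 min incubation at 37°C with leucine aminopeptidase in phosphate buffer, pH 7.4. Strains in GM17 at 37°C, diluted 1:50 from overnight and grown to OD600 0.2, then mixed with peptide dilutions. OD600 monitored every 30 min. MIC = lowest concentration inhibiting growth, read when untreated cultures reach half-maximal OD. At least triplicate.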

[2] = tested on: Enterococcus faecalis; assay: Antimicrobial activity against Enterococcus faecalis assessed as growth inhibition in presence of trypsin; assay type: functional, organism-based
Method in brief: (§2)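 Strains in GM17 at 37°C, diluted 1:50 from overnight and grown to OD600 0.2, then exposed to peptide dilutions. OD600 read every 30 min. MIC = lowest inhibiting concentration when untreated cells reach half-maximal OD. At least triplicate.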

[3] = tested on: Streptococcus mitis; assay: Antimicrobial activity against Streptococcus mitis assessed as growth inhibition in presence of trypsin; assay type: functional, organism-based; method in brief: as §2
[4] = tested on: Streptococcus mitis; assay: Antimicrobial activity against Streptococcus mitis assessed as growth inhibition in presence of leucine aminopeptidase; assay type: functional, organism-based; method in brief: as §1
[5] = tested on: Streptococcus pneumoniae; assay: Antimicrobial activity against Streptococcus pneumoniae assessed as growth inhibition in presence of leucine aminopeptidase; assay type: functional, organism-based; method in brief: as §1
[6] = tested on: Enterococcus faecalis; assay: Antimicrobial activity against Enterococcus faecalis assessed as growth inhibition in presence of leucine aminopeptidase; assay type: functional, organism-based; method in brief: as §1
[7] = tested on: Micrococcus flavus; assay: Antimicrobial activity against Micrococcus flavus assessed as growth inhibition; assay type: functional
Method in brief: (§3)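 Broth microdilution MIC in GM17 in 96-well plates. Overnight M. flavus culture diluted 1:50 and grown to OD600 0.2, then 150 µl culture mixed with 50 µl medium containing serial peptide concentrations. Incubated overnight at a temperature suited to the strain (M. flavus grown at 30°C), with OD600 read every 30 min. MIC is the lowest concentration inhibiting growth, read when untreated cells reach half-maximal OD. At least triplicate.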

[8] = tested on: Micrococcus flavus; assay: Antimicrobial activity against Micrococcus flavus assessed as growth inhibition in presence of leucine aminopeptidase; assay type: functional; method in brief: as §3
[9] = tested on: Staphylococcus aureus; assay: Antimicrobial activity against Staphylococcus aureus assessed as growth inhibition in presence of trypsin; assay type: functional, organism-based; method in brief: as §2
[10] = tested on: Micrococcus flavus; assay: Antimicrobial activity against Micrococcus flavus assessed as growth inhibition in presence of trypsin; assay type: functional; method in brief: as §3
[11] = tested on: Streptococcus pneumoniae; assay: Antimicrobial activity against Streptococcus pneumoniae assessed as growth inhibition in presence of trypsin; assay type: functional, organism-based; method in brief: as §2

Row | MIC [7] [µM] | MIC [8] [µM] | MIC [10] [µM] | SMILES | growth inhibition (GI) [1] | growth inhibition (GI) [2] | growth inhibition (GI) [3] | growth inhibition (GI) [4] | growth inhibition (GI) [5] | growth inhibition (GI) [6] | growth inhibition (GI) [9] | growth inhibition (GI) [11]
1 | 85 (≈ 271 µg/mL) | 8.5 | 10 | CC[C@H](C)[C@H](NC(=O)[C@H](Cc1ccccc1)NC(=O)[C@H](CO)NC(=O)[C@H](CC(C)C)NC(=O)[C@@H](NC(=O)[C@H](C)NC(=O)[C@H](CO)NC(=O)[C@H](CS)NC(=O)[C@@H](NC(=O)[C@@H](NC(=O)[C@@H](NC(=O)[C@@H](N)CO)[C@@H](C)O)[C@@H](C)CC)[C@@H](C)CC)[C@@H](C)O)C(=O)N[C@@H](C)C(=O)N[C@@H](CO)C(=O)N[C@@H](Cc1ccc(O)cc1)C(=O)N[C@@H](CC(C)C)C(=O)NCC(=O)N[C@@H](CO)C(=O)N[C@@H](C)C(=O)N[C@@H](CCC(N)=O)C(=O)N[C@H](C(=O)N[C@@H](CCCNC(=N)N)C(=O)N[C@@H](CS)C(=O)NCC(=O)N[C@@H](CCCCN)C(=O)N[C@@H](CC(=O)O)C(=O)N[C@@H](CC(N)=O)C(=O)N[C@@H](CCCCN)C(=O)N[C@@H](CCCCN)C(=O)N[C@@H](CCCCN)C(=O)O)[C@@H](C)O (H-STIICSATLSFIASYLGSAQTRCGKDNKKK-OH) | inactive | inactive | inactive | inactive | inactive | inactive | inactive | inactive
2 | 20 (≈ 66.2 µg/mL) | – | 0.004 | C=C(NC(=O)[C@H](NC(=O)[C@@H](Cc1cnc[nH]1)NC(=O)[C@H](NC(=O)[C@@H](CO)NC(=O)[C@H]1CS[C@H](C)[C@@H]2NC(=O)[C@@H](C)NC(=O)[C@@H](NC(=O)[C@@H](CCCCN)NC(=O)[C@@H](CCSC)NC(=O)[C@@H](CC(N)=O)[C@H]3CS[C@H](C)[C@H](NC(=O)[C@@H](CCCCN)NC(=O)[C@H]4CS[C@H](C)[C@H](NC(=O)[C@H]5CSC[C@H](NC(=O)/C(=C/C)NC(=O)[C@H](N)[C@H](C)CC)C(=O)N[C@H]([C@H](C)CC)C(=O)NC(=C)C(=O)N[C@H](CC(C)C)C(=O)N5)C(=O)N5CCC[C@@H]5C(=O)NCC(=O)N4)C(=O)NCC(=O)N[C@H](C)C(=O)N[C@H](CC(C)C)C(=O)N[C@H](CCSC)C(=O)NCC(=O)N3)[C@@H](C)SC[C@@H](NC2=O)C(=O)N[C@H](Cc2cnc[nH]2)C(=O)N1)[C@H](C)CC)C(C)C)C(=O)N[C@H](CCCCN)C(=O)O [PRENISIN] | – | – | – | – | – | – | – | –

Row | SMILES | MIC [7] [µM] | MIC [8] [µM] | MIC [10] [µM] | growth inhibition (GI) [1] | growth inhibition (GI) [2] | growth inhibition (GI) [3] | growth inhibition (GI) [4] | growth inhibition (GI) [5] | growth inhibition (GI) [6] | growth inhibition (GI) [9] | growth inhibition (GI) [11]
3 | CC[C@H](C)[C@H](NC(=O)CNC(=O)[C@H](CO)NC(=O)[C@@H](NC(=O)[C@H](C)NC(=O)[C@H](C)NC(=O)[C@H](CO)NC(=O)[C@@H](NC(=O)[C@H](CS)NC(=O)[C@@H](NC(=O)[C@H](CCCCN)NC(=O)[C@H](CO)NC(=O)[C@H](CO)NC(=O)[C@H](C)NC(=O)[C@H](C)NC(=O)[C@H](C)NC(=O)[C@H](CO)NC(=O)[C@H](CCCCN)NC(=O)[C@H](CC(C)C)NC(=O)[C@@H](NC(=O)[C@@H](NC(=O)[C@@H]1CCCN1C(=O)[C@@H](NC(=O)[C@@H]1CCCN1C(=O)[C@@H](NC(=O)[C@@H](N)Cc1c[nH]c2ccccc12)[C@@H](C)O)[C@@H](C)O)[C@@H](C)CC)[C@@H](C)CC)C(C)C)[C@@H](C)CC)C(C)C)C(=O)NCC(=O)NCC(=O)N[C@@H](CC(C)C)C(=O)N[C@H](C(=O)N[C@@H](CO)C(=O)N[C@@H](Cc1ccc(O)cc1)C(=O)N[C@@H](CC(N)=O)C(=O)N[C@@H](CC(N)=O)C(=O)N[C@@H](CC(=O)O)C(=O)N[C@@H](CS)C(=O)N[C@@H](CC(C)C)C(=O)NCC(=O)O)C(C)C (H-WTPTPIILKSAAASSKVCISAAVSGIGGLVSYNNDCLG-OH) | 80 (≈ 301 µg/mL) | – | 0.6 | inactive | inactive | inactive | inactive | inactive | inactive | inactive | inactive
